The full list was thinned out, with hits kept by preference.
Lmaj promast: Leishmania major promastigote growth inhibition | Leishmania major promastigotes, resazurin fluorescence viability | inhibition, % at 10 µM | hit rate 9% among 200,000 | AID 1063;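 note: promastigotes grown with compound for 44 hours at 28 °C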
Avidin bead fluor: compound fluoresces at 488/530 nm on avidin beads. compound fluorescence 488/530 nm, flow cytometry; active compounds read high. fluorescence (KMESF) at 10 µM. hit rate 0.38% among 220,000; in the data active = fluorescence above about 47
ABCB1 block: inhibitors of human ABCB1 transporter, ABCG2 counter-screen; AID 1326; inhibition, % at 6.6 µM; hit rate 0.067% among 190,000; P08183; CCRF-Adr cells, JC-1 efflux, flow cytometry; in the data active = inhibition above about 40%;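 note: 0% = vehicle and 100% = reference inhibitor; higher value means more JC-1 retained so stronger ABCB1 efflux block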
PKD1 inh: inhibitors of human PKD1 kinase; AID 797; Q15139; inhibition, % (test concentration not listed); hit rate 0.056% among 200,000; PKD1 kinase fluorescence polarization assay
ABCG2 inh: inhibitors of human ABCG2 transporter, ABCB1 counter-screen; Q9UNQ0; IgMXP3 cells, JC-1 efflux, flow cytometry; inhibition, % at 6.6 µM; hit rate 0.1% among 190,000; AID 1325;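 active = inhibition above 80%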;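 note: 0% = DMSO and 100% = nicardipine control wells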
Target sequence (Q9UNQ0 whole entry, looked up): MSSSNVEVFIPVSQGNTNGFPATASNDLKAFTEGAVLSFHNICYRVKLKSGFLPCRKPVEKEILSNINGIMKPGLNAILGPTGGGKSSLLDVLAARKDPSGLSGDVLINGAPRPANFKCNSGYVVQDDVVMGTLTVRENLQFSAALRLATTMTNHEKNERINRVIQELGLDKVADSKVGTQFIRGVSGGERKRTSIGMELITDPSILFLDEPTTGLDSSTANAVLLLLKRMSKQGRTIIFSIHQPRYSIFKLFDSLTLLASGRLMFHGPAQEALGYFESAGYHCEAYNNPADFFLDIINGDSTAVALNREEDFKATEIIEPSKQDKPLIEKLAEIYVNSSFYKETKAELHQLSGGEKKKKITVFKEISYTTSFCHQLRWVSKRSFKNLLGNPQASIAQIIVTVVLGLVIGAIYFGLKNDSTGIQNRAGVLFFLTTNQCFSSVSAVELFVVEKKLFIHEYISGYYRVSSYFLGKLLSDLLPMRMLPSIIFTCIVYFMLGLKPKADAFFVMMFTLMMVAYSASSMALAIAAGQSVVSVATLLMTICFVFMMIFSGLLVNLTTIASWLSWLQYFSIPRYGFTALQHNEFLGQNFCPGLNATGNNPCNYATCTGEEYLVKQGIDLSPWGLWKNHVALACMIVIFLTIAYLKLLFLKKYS
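Times: 10 min at 25 °C | Test system: Two drug-resistant human cell lines, ABCG2 and ABCB1 | Quantity: 3 million cells/mL final, two lines in 1:1 ratio | Signal: Flow cytometry, 530 nm JC-1 signal | Dosing: Compound at 6.6 µM | Controls: Nicardipine and DMSO wells | Reagent: JC-1 as fluorescent efflux pump substrate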
GSH bead fluor: GSH bead compound fluorescence profile | GSH beads flow cytometry, compound fluorescence 488/530 nm; active compounds read high | fluorescence (KMESF) at 10 µM | hit rate 0.25% among 190,000 | AID 1776; in the data active = fluorescence above about 89;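 note: glutathione beads carrying GST-tagged Bcl family fusion proteins plus one bare bead set; values are compound well signal with DMSO vehicle wells as background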
* = called active by the depositor. Cut-off read from the data, not from the text of the source, unless noted: active = inhibition above about 50%; inactive = the rest.

What do the screens show for `COc1ccc(/C=C2/C(=O)N(c3nc4ccccc4s3)N=C2CSc2ccc(Cl)cc2)cc1`?
Lmaj promast: 100*; Avidin bead fluor: 5; ABCB1 block: -1; PKD1 inh: -1; ABCG2 inh: -6; GSH bead fluor: 10

Results for CN1CCC(C2(O)c3ccccc3CCc3ccccc32)CC1 ?
Lmaj promast: 5; Avidin bead fluor: 4; ABCB1 block: 0; PKD1 inh: 0; ABCG2 inh: 10; GSH bead fluor: 11

Results for COc1ccc(NC(=O)c2cccnc2Sc2ccccc2)c(OC)c1 ?
Lmaj promast: 3; Avidin bead fluor: 4; ABCB1 block: 0; PKD1 inh: -4; ABCG2 inh: 5; GSH bead fluor: 5

How did COC(=O)Cc1c(C)nc2nc(NCc3ccc(Cl)cc3)[nH]n2c1=O do in these assays?
Lmaj promast: -7; Avidin bead fluor: 86*; ABCB1 block: 0; PKD1 inh: 13; ABCG2 inh: 2; GSH bead fluor: 15

Results for CCCCn1nnc(NC(=O)Cc2ccc(Cl)cc2)n1 ?
Lmaj promast: -4; Avidin bead fluor: 16; ABCB1 block: 1; PKD1 inh: 7; ABCG2 inh: 3; GSH bead fluor: 30

What do the screens show for `Cc1ccc(NC(=O)c2cc(-c3ccccc3)nn2-c2ccccc2)cc1`?
Lmaj promast: 17; Avidin bead fluor: 3; ABCB1 block: 0; PKD1 inh: -6; ABCG2 inh: 4; GSH bead fluor: 4

What do the screens show for `Oc1ccc(Nc2nc(NCC3CCCO3)c3ccccc3n2)cc1` (stereo not given)?
Lmaj promast: 100*; Avidin bead fluor: 13; ABCB1 block: 1; PKD1 inh: -1; ABCG2 inh: 7; GSH bead fluor: 10

Results for COc1ccc(CCNC(=O)C2CCN(Cc3nc(-c4cccc(Cl)c4)oc3C)CC2)cc1OC ?
Lmaj promast: 8; Avidin bead fluor: 13; ABCB1 block: 2; PKD1 inh: -7; ABCG2 inh: 2; GSH bead fluor: 28

How did O=C(O)CN(c1ccccc1)S(=O)(=O)c1cc(C(F)(F)F)cc(C(F)(F)F)c1 do in these assays?
Lmaj promast: -3; Avidin bead fluor: 15; ABCB1 block: 0; PKD1 inh: -5; ABCG2 inh: 1; GSH bead fluor: 10

What do the screens show for `CN(C)c1ccc(N=C/C=C2\N(C)c3ccccc3C2(C)C)cc1`?
Lmaj promast: 101*; Avidin bead fluor: 21; ABCB1 block: 1; PKD1 inh: 2; ABCG2 inh: 7; GSH bead fluor: 52

Results for CCOC(=O)C1CCN(Cc2cc(C(C)C)c(O)c(C(C)C)c2)CC1 ?
Lmaj promast: 58*; Avidin bead fluor: 11; ABCB1 block: 2; PKD1 inh: 2; ABCG2 inh: 3; GSH bead fluor: 12

How did CCn1c(SCc2ccccc2)nnc1-c1ccc(S(=O)(=O)N2CCCCC2)cc1 do in these assays?
Lmaj promast: 99*; Avidin bead fluor: 9; ABCB1 block: 2; PKD1 inh: 3; ABCG2 inh: 28; GSH bead fluor: 24

Results for Cc1c(C(=O)NCC2CCCO2)oc2ccc(S(=O)(=O)N3CCCC3)cc12 (stereo not given) ?
Lmaj promast: -8; Avidin bead fluor: 14; ABCB1 block: 1; PKD1 inh: -15; ABCG2 inh: 9; GSH bead fluor: 38

What do the screens show for `O=C(O)CCCCCNC(=O)c1cccc(Br)c1`?
Lmaj promast: -5; Avidin bead fluor: 38; ABCB1 block: 0; PKD1 inh: -1; ABCG2 inh: 0; GSH bead fluor: 13

How did COc1ccccc1C(=O)NCc1ccccc1 do in these assays?
Lmaj promast: -5; Avidin bead fluor: 6; ABCB1 block: 1; PKD1 inh: -1; ABCG2 inh: 7; GSH bead fluor: 16

What do the screens show for `CCOC(=O)C1CCN(C/C=C/c2ccccc2OC)CC1`?
Lmaj promast: 78*; Avidin bead fluor: 11; ABCB1 block: 1; PKD1 inh: -11; ABCG2 inh: 2; GSH bead fluor: 16

What do the screens show for `O=C(CSc1nc(C2CC2)nc2c1cnn2-c1ccccc1)Nc1c[nH]c(=O)[nH]c1=O`?
Lmaj promast: 12; Avidin bead fluor: 9; ABCB1 block: 1; PKD1 inh: -4; ABCG2 inh: 7; GSH bead fluor: 15

How did CCCn1c2c(c(=N)c3c1CCC3)CCC2 do in these assays?
Avidin bead fluor: 8

How did CC1CCN(c2nc3c(c(=O)[nH]c(=O)n3C)n2CC(C)CSc2nnnn2-c2ccccc2)CC1 (stereo not given) do in these assays?
Lmaj promast: 98*; Avidin bead fluor: 5; ABCB1 block: 4; PKD1 inh: 3; ABCG2 inh: -2; GSH bead fluor: 9

Results for CCOC(=O)CCCNC(=O)COC(=O)c1cccc(C)c1O ?
Lmaj promast: 33; Avidin bead fluor: 7; ABCB1 block: 0; PKD1 inh: -1; ABCG2 inh: 0; GSH bead fluor: 261*

What do the screens show for `CCOc1ccc2c(c1)C(c1ccc(C)cc1)=NNC(c1ccc(OC)cc1)=N2`?
Lmaj promast: 36; Avidin bead fluor: 11; ABCB1 block: 0; PKD1 inh: -2; ABCG2 inh: 0; GSH bead fluor: 4

Results for C=CCn1c(SCc2cc(=O)n3cc(C)ccc3n2)nnc1-c1cccc(C)c1 ?
Lmaj promast: 52*; Avidin bead fluor: 12; ABCB1 block: 1; PKD1 inh: 5; ABCG2 inh: 7; GSH bead fluor: 6

Results for C=CCc1cc(C)ccc1OCCOCCC(C(=O)OCC)C(=O)OCC ?
Lmaj promast: -3; Avidin bead fluor: 6; ABCB1 block: 0; PKD1 inh: 3; ABCG2 inh: 3; GSH bead fluor: 16

Results for CCOc1cc(C2CC(=O)c3c(ccc4ccccc34)N2)ccc1O (stereo not given) ?
Lmaj promast: 36; Avidin bead fluor: 12; ABCB1 block: 0; PKD1 inh: 5; ABCG2 inh: 1; GSH bead fluor: 8

How did CC(=O)NC(c1ccccc1)c1c(O)ccc2ccccc12 (stereo not given) do in these assays?
Lmaj promast: 37; Avidin bead fluor: 25; ABCB1 block: 0; PKD1 inh: 4; ABCG2 inh: 0; GSH bead fluor: 58

What do the screens show for `O=C(OC(c1ccc(NS(=O)(=O)c2ccccc2)cc1)(C(F)(F)F)C(F)(F)F)c1ccccc1`?
Lmaj promast: 100*; Avidin bead fluor: 10; ABCB1 block: 2; PKD1 inh: -8; ABCG2 inh: 14; GSH bead fluor: 23

Results for Cc1cc2ncn(-c3ncnc4scc(-c5ccccc5)c34)c2cc1C ?
Lmaj promast: 3; Avidin bead fluor: 36; ABCB1 block: 1; PKD1 inh: -6; ABCG2 inh: 3; GSH bead fluor: 8

Results for CC1CCN(Cc2c(C(=O)O)nnn2-c2nonc2N)CC1 ?
Lmaj promast: -5; Avidin bead fluor: 11; ABCB1 block: 0; PKD1 inh: 5; ABCG2 inh: 0; GSH bead fluor: 26

Results for COc1ccc(N2CCC(CNC(=S)Nc3cccc(C)c3)C2)cc1 (stereo not given) ?
Lmaj promast: 72*; Avidin bead fluor: 13; ABCB1 block: 1; PKD1 inh: 1; ABCG2 inh: 24; GSH bead fluor: 21
